Assay results taken from ChEMBL document CHEMBL1177746, “Labdanes and sucrose esters from Physalis sordida” (J Nat Prod, 2010).

How the values were obtained:
Mus musculus [1] = assay: Antiinflammatory activity in NIH mouse assessed as inhibition of TPA-induced mouse ear edema measured per ear administered to right ear relative to untreated control; type: functional, organism-based
Method in brief: (§1)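 Male NIH mice, groups of 5-8, anaesthetized with Sedaphorte. Right ear got TPA 2.5 μg in 10 μL EtOH, split across both faces; left ear got EtOH only. 10 min later, test compound at 0.1 to 1.0 μmol in 20 μL Me₂CO-CH₂Cl₂ (1:1) was applied to the right ear; controls got vehicle only. Sacrificed at 4 h; a 7 mm plug was taken from each ear.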

Mus musculus [2] = assay: Antiinflammatory activity in NIH mouse assessed as inhibition of TPA-induced mouse ear edema at 1 umol/ear administered to right ear relative to untreated control; type: functional; method in brief: as §1

Row | Structure (SMILES) | IC50 (Mus musculus [1]) [µmol/ear] | inhibition (INH) (Mus musculus [2]) [%]
1 | CCCCCCCCCCCC(=O)O[C@H]1[C@@H](O[C@]2(COC(C)=O)O[C@H](CO)[C@@H](O)[C@@H]2O)O[C@H](CO)[C@@H](O)[C@@H]1OC(=O)C(C)C | 0.34 | –
2 | CCCCCCCCCCCC(=O)O[C@H]1[C@@H](O[C@]2(CO)O[C@H](CO)[C@@H](O)[C@@H]2OC(=O)C(C)C)O[C@H](CO)[C@@H](O)[C@@H]1OC(=O)C(C)C | 0.35 | –
3 | C=C1[C@H](O)C[C@H]2C(C)(C)CCC[C@]2(C)[C@H]1C[C@@H](O)/C(C)=C/CO [PHYSORDIN] | 0.63 | 64.3
4 | CCCCCCCCCCCC(=O)O[C@H]1[C@@H](O[C@]2(COC(C)=O)O[C@H](CO)[C@@H](O)[C@@H]2OC(=O)C(C)C)O[C@H](CO)[C@@H](O)[C@@H]1OC(=O)C(C)C | 0.26 | –
5 | CC(=O)O[C@H](C[C@H]1C(C)=CC[C@H]2C(C)(C)CCC[C@]12C)/C(C)=C/CO | – | 25.4
6 | C=C1[C@H](OC(C)=O)C[C@H]2C(C)(C)CCC[C@]2(C)[C@H]1C[C@@H](OC(C)=O)/C(C)=C/COC(C)=O | – | 29.4
7 | CCCCCCCCCCCC(=O)O[C@H]1[C@@H](O[C@]2(CO)O[C@H](CO)[C@@H](O)[C@@H]2O)O[C@H](CO)[C@@H](O)[C@@H]1OC(=O)C(C)C | 0.24 | –
8 | CC1=CC[C@H]2C(C)(C)CCC[C@]2(C)[C@H]1C[C@@H](O)/C(C)=C/CO [PHYSACOZTOMATIN] | 0.49 | 65.8
